Screens (PubChem)
Shown are actives, neighbours in structure and some others; about 2.9% of the full set was active somewhere.
SF1 activator: SF-1 (human) activation; Q13285; CHO-K1 Gal4-SF-1 LBD luciferase reporter; % increase over DMSO SF-1-specific signal; activation, % at 10 µM; 65,000 tested, 1.9% active; AID 522;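 active = activation above the mean activation of all tested compounds plus 3 SD, cut at about 50% in these data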
Target sequence (Q13285 whole entry, looked up, the tested form may be a part): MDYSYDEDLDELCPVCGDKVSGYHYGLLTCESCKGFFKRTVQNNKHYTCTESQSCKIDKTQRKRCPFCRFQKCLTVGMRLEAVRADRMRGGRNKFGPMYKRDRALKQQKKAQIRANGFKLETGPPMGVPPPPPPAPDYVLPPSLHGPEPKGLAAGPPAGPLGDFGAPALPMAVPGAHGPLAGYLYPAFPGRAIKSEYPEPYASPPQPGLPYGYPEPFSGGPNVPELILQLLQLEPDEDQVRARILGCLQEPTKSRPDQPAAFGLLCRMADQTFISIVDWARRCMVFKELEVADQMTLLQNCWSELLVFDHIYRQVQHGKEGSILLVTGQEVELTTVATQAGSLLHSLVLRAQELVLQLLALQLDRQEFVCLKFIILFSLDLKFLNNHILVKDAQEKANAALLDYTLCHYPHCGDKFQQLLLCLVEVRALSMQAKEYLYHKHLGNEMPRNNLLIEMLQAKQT
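System: CHO-K1 cells with Gal4–hSF-1 LBD chimera plus Gal4-driven luciferase; quantity: 4,000 CHO-K1 cells per well; compound: one dose, 10 µM compound, 1% DMSO; times: 20 h compound treatment, 37 °C; measured by: SteadyLite luciferase luminescence; read-out: percent activation versus DMSO; benchmarks: DMSO and mock-transfected background; replicates: one test per compound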
Jurkat viability: cytotoxic compounds reducing Jurkat cell viability | Jurkat E6.1 viability, ATP luminescence, 48 h | inhibition, % at 4 µM | 56,000 tested, 1.2% active | AID 463;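 active = inhibition above the mean inhibition of all tested compounds plus 3 SD, cut at about 28% in these data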
RORa activator: activators of human nuclear receptor RORA. P35398. CHO-K1 Gal4-RORA LBD luciferase reporter, luminescence; percent increase over mock-subtracted basal signal. activation, % at 10 µM. 65,000 tested, 1.5% active. AID 560;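 active = activation above the mean of all tested compounds plus 3 SD, cut at about 49% in these data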
HEK293 NFkB inh: lowers PMA/ionomycin-induced NF-kB signal in HEK293 cells; HEK-293 NF-kB luciferase reporter, luminescence; inhibition, % at 3 µM; 62,000 tested, 0.21% active; AID 465;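 active = inhibition above the mean of all tested compounds plus 3 SD, cut at about 40% in these data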
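Signal: luciferase luminescence; Material: HEK-293 cells with stable firefly luciferase reporter driven by four HIV NF-kB elements; Probe or stimulus: PMA with ionomycin; Replication: tested once; Times: 1 h compound pretreatment, then 16 h stimulation at 37 °C, 5% CO2; Benchmarks: DMSO and 10 µM reference inhibitor; Evaluation: per-plate % inhibition versus controls.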
MT1-MMP txn act: activates MT1-MMP transcription; HT1080 MT1-MMP promoter luciferase reporter, luminescence, overnight; stronger effect = higher value; activation factor at 10 µM; 86,000 tested, 0.16% active;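 active = activation factor of at least 2 for MT1-MMP transcription at 10 µM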
Of the large screens only hits and unclear results are named; the others gave an inactive call; ! = a repeat was not active.

COc1ccc(NC2CC(=O)N(c3ccccc3)C2=O)cc1 (stereo not drawn)	SF1 activator 57
CCOc1ccc(-c2nc(-c3ccncc3)no2)cc1OCC	none
O=C(Nc1cccc(NC(=O)c2ccc(-c3ccc(Br)cc3)o2)c1)c1ccco1	none (no result: SF1 activator, Jurkat viability, RORa activator, HEK293 NFkB inh)
CN(C)C(=O)CSc1nnc([C@H](Cc2c[nH]c3ccccc23)NC(=O)OC(C)(C)C)o1	none
N#CC1=C2SCC(O)(c3ccccc3)N2C(=O)CC1c1cccs1 (stereo not drawn)	Jurkat viability 78.7, HEK293 NFkB inh 47.5 (no result: MT1-MMP txn act)
COc1cccc(-c2cc(C(=O)Nc3cc(OC)c(OC)c(OC)c3)no2)c1	Jurkat viability 67
c1ccc2c(-c3nc(-c4ccncc4)no3)cccc2c1	SF1 activator 74
COC(=O)N1CCN(S(=O)(=O)c2ccc(F)cc2)CC1	none (no result: MT1-MMP txn act)
O=C(N1CCN(c2ccccn2)CC1)N1c2ccccc2Sc2ccccc21	Jurkat viability 69
N#Cc1c(/N=C/c2cc(Br)cs2)sc2c1CCC2	MT1-MMP txn act 2.2 (no result: SF1 activator, Jurkat viability, RORa activator, HEK293 NFkB inh)
O=C(CCCOc1ccccc1)N1CCN(c2ccccn2)CC1	RORa activator 56
Cc1ccc(SCc2nc(-c3ccccc3)no2)cc1	none
COc1ccc(CCNc2nnc(Sc3nnnn3-c3ccccc3)s2)cc1OC	Jurkat viability 99
CC(=O)C(C)Oc1ccc2c3c(c(=O)oc2c1)CCCC3 (stereo not drawn)	none
CCOC(=O)c1c(NC(C)=O)sc2c1CCC(C=NCCCN(CC)CC)=C2Sc1ccccc1	none (no result: SF1 activator, Jurkat viability, RORa activator, HEK293 NFkB inh)
CCOc1ccc(-c2nnc(-c3cccs3)o2)cc1OCC	RORa activator 53
O=C(CSc1nnnn1C1CC2CCC1C2)Nc1ccnc2ccccc12 (stereo not drawn)	Jurkat viability 100, HEK293 NFkB inh 58
CCOc1cc(-c2nc(-c3ccccc3OC)no2)cc(OCC)c1OCC	none
COc1cc(NC(=O)c2cc3sccc3n2C)cc(OC)c1	SF1 activator 106, RORa activator 61, MT1-MMP txn act 2.1
Cn1c(C(=O)N2CCN(c3ccc(Cl)cc3)CC2)cc2c(=O)n(C)c3ccccc3c21	none
COc1ccc(-c2noc(CSc3ccccc3)n2)cc1OC	SF1 activator 68
COc1cc(NC(=O)CCCC(=O)OCC(F)(F)C(F)F)nc(OC)n1	none
NC(=O)c1cnn2c(C(F)(F)F)cc(-c3ccc(F)cc3)nc12	none
Cc1nc2nc(-c3cccs3)cn2nc1C	RORa activator 53
C=CCC(C#Cc1ccc(C)cc1)N(CC)CC (stereo not drawn)	none (no result: SF1 activator, Jurkat viability, RORa activator, HEK293 NFkB inh)
O=C(Nc1cccc2nsnc12)c1cccs1	RORa activator 78.2!
Cc1ccc(-n2cc(-c3ccccc3)[nH]c2=O)cc1F	SF1 activator 86.8
Cc1ccccc1-c1nc2ccccc2[nH]1	MT1-MMP txn act 2 (no result: SF1 activator, Jurkat viability, RORa activator, HEK293 NFkB inh)
C=CCNc1oc(-c2ccc(OC)cc2)nc1C#N	SF1 activator 56.7
Cc1nnc(SCCn2c(N3CCN(c4ccccc4)CC3)nc3c2c(=O)n(C)c(=O)n3C)s1	none
CCOc1ccc(-c2nc(-c3ccccc3)no2)cc1OCC	SF1 activator 84, RORa activator 49
Cc1ccc(-c2nnc(-c3ccc(Br)cc3)o2)o1	SF1 activator 75.1
CCCCN1C(=S)SC(C)(C)C1/[N+]([O-])=C/c1cccnc1 (stereo not drawn)	none (no result: SF1 activator, Jurkat viability, RORa activator, HEK293 NFkB inh)
COCCCn1c(C2CCCCC2)nc2oc3cc(OC)ccc3c(=O)c2c1=O	none
CC(=O)c1ccc(-c2nc3c4ccccc4ccn3c2C(C)=O)o1	HEK293 NFkB inh 89
Cc1cc2oc(C(=O)N(Cc3ccco3)C3CCS(=O)(=O)C3)cc(=O)c2cc1Cl (stereo not drawn)	none
Cc1ccc(S(=O)(=O)C2(C(=O)N3CCCCC3C)CC2)cc1 (stereo not drawn)	none
COC(=O)N1CC=CC1(C)C(=O)NCCN1CCOCC1 (stereo not drawn)	none (no result: SF1 activator, Jurkat viability, RORa activator, HEK293 NFkB inh)
CCCc1ccc(OCc2ccc(C(=O)N3CCN(c4ccccn4)CC3)o2)c(OC)c1	RORa activator 50
CCOC(=O)c1c(C)[nH]c(C(=O)Nc2ccc3c(c2)OCO3)c1C	SF1 activator 132, RORa activator 59
Cc1ccc(-c2cc(-c3cccc(F)c3)n[nH]2)c(O)c1	SF1 activator 52.6, RORa activator 68.4
O=c1[nH]c2ccccc2c2nc3ccccn3c12	SF1 activator 65
O=C(c1cc2ccccc2oc1=O)N1CCN(c2ncccn2)CC1	none (no result: SF1 activator, Jurkat viability, RORa activator, HEK293 NFkB inh)
O=C(Cn1cc2c(n1)CCCC2)Nc1cc(-c2cccc(Cl)c2)no1	none
COc1ccc(-c2nc(C3CCCCC3)no2)cc1OC	SF1 activator 57 (no result: MT1-MMP txn act)
